Measurements: ChEMBL document CHEMBL1140925, “Nuclear factor-kappaB mediated inhibition of cytokine production by imidazoline scaffolds” (J Med Chem, 2009)

Columns and labels:
HeLa [1] = test: Cell cycle arrest in TNF-alpha-stimulated human HeLa cells transfected with NFkappaB-Luc assessed as accumulation at diploid G1 phase at 10 uM after 8 hrs by propidium iodide-based flow cytometry; format: functional
Summary of the method: (§1)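 HeLa NF-κB-luc cells (stable, hygromycin-selected) were treated with vehicle (1% DMSO) or compound at 40–0.2 µM final for 8 h at 37 °C, 5% CO2. Adherent cells were trypsinized, resuspended in PBS/50% FBS, fixed overnight in 70% ice-cold ethanol and washed with cold PBS/10% FBS, then analysed for cell cycle by flow cytometry.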

HeLa [2] = test: Cell cycle arrest in TNF-alpha-stimulated human HeLa cells transfected with NFkappaB-Luc assessed as accumulation at G2/G1 phase at 20 uM after 8 hrs by propidium iodide-based flow cytometry; format: functional; summary of the method: as §1
HeLa [3] = test: Cell cycle arrest in TNF-alpha-stimulated human HeLa cells transfected with NFkappaB-Luc assessed as accumulation at diploid stage at 20 uM after 8 hrs by propidium iodide-based flow cytometry; format: functional; summary of the method: as §1
HeLa [4] = test: Cell cycle arrest in human HeLa cells transfected with NFkappaB-Luc assessed as accumulation at G2/G1 phase at 20 uM after 8 hrs by propidium iodide-based flow cytometry; format: functional; summary of the method: as §1
HeLa [5] = test: Cell cycle arrest in human HeLa cells transfected with NFkappaB-Luc assessed as accumulation at S phase at 20 uM after 8 hrs by propidium iodide-based flow cytometry; format: functional; summary of the method: as §1
HeLa [6] = test: Cell cycle arrest in human HeLa cells transfected with NFkappaB-Luc assessed as accumulation at diploid G1 phase at 20 uM after 8 hrs by propidium iodide-based flow cytometry; format: functional; summary of the method: as §1
HeLa [7] = test: Cell cycle arrest in TNF-alpha-stimulated human HeLa cells transfected with NFkappaB-Luc assessed as accumulation at diploid G1 phase at 0.1 uM after 8 hrs by propidium iodide-based flow cytometry; format: functional
HeLa [8] = test: Cell cycle arrest in TNF-alpha-stimulated human HeLa cells transfected with NFkappaB-Luc assessed as accumulation at G2/G1 phase at 0.1 uM after 8 hrs by propidium iodide-based flow cytometry; format: functional
HeLa [9] = test: Cell cycle arrest in TNF-alpha-stimulated human HeLa cells transfected with NFkappaB-Luc assessed as accumulation at diploid stage at 0.05 uM after 8 hrs by propidium iodide-based flow cytometry; format: functional
HeLa [10] = test: Cell cycle arrest in TNF-alpha-stimulated human HeLa cells transfected with NFkappaB-Luc assessed as accumulation at diploid G1 phase at 0.05 uM after 8 hrs by propidium iodide-based flow cytometry; format: functional
[11] = Cytotoxicity against human whole blood lymphocytes assessed as survival cell count in millions at 10 uM by trypan blue staining based hemocytometer
HeLa [12] = test: Effect on cell cycle arrest in TNF-alpha-stimulated human HeLa cells assessed as cell aggregate level at 20 uM after 8 hrs by propidium iodide-based flow cytometry; format: functional
HeLa [13] = test: Effect on cell cycle arrest in TNF-alpha-stimulated human HeLa cells assessed as cell debris level at 5 uM after 8 hrs by propidium iodide-based flow cytometry; format: functional
HeLa [14] = test: Effect on cell cycle arrest in TNF-alpha-stimulated human HeLa cells assessed as cell aggregate level at 5 uM after 8 hrs by propidium iodide-based flow cytometry; format: functional
HeLa [15] = test: Effect on cell cycle arrest in TNF-alpha-stimulated human HeLa cells assessed as cell debris level at 1 uM after 8 hrs by propidium iodide-based flow cytometry; format: functional
HeLa [16] = test: Effect on cell cycle arrest in TNF-alpha-stimulated human HeLa cells assessed as cell aggregate level at 1 uM after 8 hrs by propidium iodide-based flow cytometry; format: functional
HeLa [17] = test: Effect on cell cycle arrest in TNF-alpha-stimulated human HeLa cells assessed as cell aggregate level at 0.5 uM after 8 hrs by propidium iodide-based flow cytometry; format: functional
HeLa [18] = test: Cell cycle arrest in TNF-alpha-stimulated human HeLa cells transfected with NFkappaB-Luc assessed as accumulation at diploid stage at 0.1 uM after 8 hrs by propidium iodide-based flow cytometry; format: functional
[19] = Inhibition of TNF-alpha-induced NF-kappaB-mediated transcription expressed in human HeLa cells co-transfected with renilla luciferase-TK gene preincubated for 30 mins before TNFalpha challenge measured after 8 hrs by dual-glo luciferase reporter gene assay; format: cell-based
Summary of the method: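 HeLa cells were transiently cotransfected (lipofectamine 2000, 5–6 h) with 6×κB pNF-κB-luc and the pRL-TK Renilla control, then grown 24 h. They were pretreated 30 min with 0.312–20 µM (1% DMSO vehicle), then stimulated with 25 ng/mL TNF-α for 8 h at 37 °C. Dual-Glo firefly signal was normalized to Renilla luminescence.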

Blood [20] = test: Antiinflammatory activity in human whole blood assessed as inhibition of IL-1-beta-induced TNFalpha production preincubated 2 hrs before addition of IL1-beta measured after 18 hrs by ELISA; format: functional, tissue-based; conditions: Homo sapiens, Blood
Summary of the method: (§2)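 Human blood from donors with white count in the normal range, diluted 1:10 in RPMI-1640 with 10% FBS, penicillin and streptomycin. Aliquots were preincubated with vehicle (0.1% DMSO final) or compound at 10, 3, 1, 0.3 or 0.1 µM final for 2 h at 37 °C, 5% CO2. IL-1β (200 U/mL) was then added for 18 h, and plasma was collected and frozen. Cytokine was measured by ELISA.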

Blood [21] = test: Antiinflammatory activity in human whole blood assessed as inhibition of IL-1-beta-induced IL6 production preincubated 2 hrs before addition of IL1-beta measured after 18 hrs by ELISA; format: functional, tissue-based; summary of the method: as §2
Blood [22] = test: Antiinflammatory activity in human whole blood assessed as inhibition of IL-1-beta-induced IL6 production after 18 hrs by ELISA; format: functional, tissue-based; summary of the method: as §2
HeLa [23] = test: Cell cycle arrest in TNF-alpha-stimulated human HeLa cells transfected with NFkappaB-Luc assessed as accumulation at S phase at 0.5 uM after 8 hrs by propidium iodide-based flow cytometry; format: functional; summary of the method: as §1
HeLa [24] = test: Cell cycle arrest in TNF-alpha-stimulated human HeLa cells transfected with NFkappaB-Luc assessed as accumulation at diploid G2 phase at 0.5 uM after 8 hrs by propidium iodide-based flow cytometry; format: functional; summary of the method: as §1
HeLa [25] = test: Cell cycle arrest in TNF-alpha-stimulated human HeLa cells transfected with NFkappaB-Luc assessed as accumulation at diploid G1 phase at 0.5 uM after 8 hrs by propidium iodide-based flow cytometry; format: functional; summary of the method: as §1
HeLa [26] = test: Cell cycle arrest in TNF-alpha-stimulated human HeLa cells transfected with NFkappaB-Luc assessed as accumulation at diploid stage at 0.5 uM after 8 hrs by propidium iodide-based flow cytometry; format: functional; summary of the method: as §1
HeLa [27] = test: Cell cycle arrest in TNF-alpha-stimulated human HeLa cells transfected with NFkappaB-Luc assessed as accumulation at G2/G1 phase at 1 uM after 8 hrs by propidium iodide-based flow cytometry; format: functional
HeLa [28] = test: Cell cycle arrest in TNF-alpha-stimulated human HeLa cells transfected with NFkappaB-Luc assessed as accumulation at diploid stage at 1 uM after 8 hrs by propidium iodide-based flow cytometry; format: functional
HeLa [29] = test: Cell cycle arrest in TNF-alpha-stimulated human HeLa cells transfected with NFkappaB-Luc assessed as accumulation at diploid G2 phase at 5 uM after 8 hrs by propidium iodide-based flow cytometry; format: functional; summary of the method: as §1
HeLa [30] = test: Cell cycle arrest in TNF-alpha-stimulated human HeLa cells transfected with NFkappaB-Luc assessed as accumulation at G2/G1 phase after 8 hrs by propidium iodide-based flow cytometry

Q: Which Activity (HeLa [1]) does the source give for `CCOC(=O)[C@]1(c2ccccc2)N=C(c2ccccc2)N(Cc2ccccc2)[C@@H]1c1ccccc1` (racemic) here?
A: 68.19%

Q: And the Ratio (HeLa [2])?
A: 1.9

Q: And the Activity (HeLa [3])?
A: 100%

Q: And the Ratio (HeLa [4])?
A: 1.9

Q: And the Activity (HeLa [5])?
A: 21.48%

Q: What about the Activity (HeLa [6]) of the same compound?
A: 65.19%

Q: And the Activity (HeLa [7])?
A: 64.5%

Q: And the Ratio (HeLa [8])?
A: 1.92

Q: What about the Activity (HeLa [9]) of the same compound?
A: 100%

Q: And the Activity (HeLa [10])?
A: 64.3%

Q: And the Activity [11]?
A: 1.6 mL⁻¹

Q: And the Activity (HeLa [12])?
A: 0%

Q: What about the Activity (HeLa [13]) of the same compound?
A: 2.7%

Q: What about the Activity (HeLa [14]) of the same compound?
A: 0%

Q: What about the Activity (HeLa [15]) of the same compound?
A: 4.88%

Q: What about the Activity (HeLa [16]) of the same compound?
A: 0%

Q: What about the Activity (HeLa [17]) of the same compound?
A: 0%

Q: What about the Activity (HeLa [18]) of the same compound?
A: 100%

Q: What about the EC50 [19] of the same compound?
A: 4670 nM

Q: And the IC50 (Blood [20])?
A: 1180 nM

Q: And the logIC50 (Blood [21])?
A: 0.07

Q: And the EC50 (Blood [22])?
A: 1830 nM

Q: And the Activity (HeLa [23])?
A: 22.52%

Q: What about the Activity (HeLa [24]) of the same compound?
A: 13.4%

Q: And the Activity (HeLa [25])?
A: 64.08%

Q: What about the Activity (HeLa [26]) of the same compound?
A: 100%

Q: What about the Ratio (HeLa [27]) of the same compound?
A: 1.91

Q: And the Activity (HeLa [28])?
A: 100%

Q: And the Activity (HeLa [29])?
A: 13.84%

Q: And the Ratio (HeLa [30])?
A: 1.91
